The source of these data is ChEMBL document CHEMBL6134764, “Synthesis and biological evaluation of novel D-ring fused steroidal N(2)-substituted-1,2,3-triazoles” (RSC Med Chem, 2025).

Calls of active or inactive are those of the source. No cut-off for these calls is given here.

Series [1] concerns the target T1, Androgen receptor (Homo sapiens) (UniProt P10275).
T1 sequence (whole entry): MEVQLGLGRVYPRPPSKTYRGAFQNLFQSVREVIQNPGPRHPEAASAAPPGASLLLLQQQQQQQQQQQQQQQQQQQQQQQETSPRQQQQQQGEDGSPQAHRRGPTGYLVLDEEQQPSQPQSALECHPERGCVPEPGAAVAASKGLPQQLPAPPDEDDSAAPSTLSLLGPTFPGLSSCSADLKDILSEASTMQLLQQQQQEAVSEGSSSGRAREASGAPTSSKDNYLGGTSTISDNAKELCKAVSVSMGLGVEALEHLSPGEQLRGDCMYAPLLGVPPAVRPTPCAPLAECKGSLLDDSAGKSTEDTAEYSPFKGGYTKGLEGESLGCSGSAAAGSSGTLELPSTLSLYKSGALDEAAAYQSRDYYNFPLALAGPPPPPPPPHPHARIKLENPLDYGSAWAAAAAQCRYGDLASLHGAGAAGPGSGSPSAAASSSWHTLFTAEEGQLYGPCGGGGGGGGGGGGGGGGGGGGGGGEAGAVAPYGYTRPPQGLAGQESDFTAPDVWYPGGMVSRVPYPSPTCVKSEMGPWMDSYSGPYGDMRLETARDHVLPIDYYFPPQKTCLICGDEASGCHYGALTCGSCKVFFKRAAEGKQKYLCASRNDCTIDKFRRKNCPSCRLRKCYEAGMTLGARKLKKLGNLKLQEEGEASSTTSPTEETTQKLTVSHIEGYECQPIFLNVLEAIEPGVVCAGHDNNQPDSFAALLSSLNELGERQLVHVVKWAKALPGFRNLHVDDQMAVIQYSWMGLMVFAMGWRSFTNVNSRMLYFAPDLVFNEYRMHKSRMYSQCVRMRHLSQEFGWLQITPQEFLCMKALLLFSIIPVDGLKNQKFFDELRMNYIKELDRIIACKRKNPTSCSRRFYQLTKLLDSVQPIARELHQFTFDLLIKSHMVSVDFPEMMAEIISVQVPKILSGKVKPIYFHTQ
The series can be described thus: Binding affinity to human recombinant androgen receptor ligand binding domain extracted from saccharomyces cerevisiae coexpressing yellow fluorescent protein assessed as relative binding affinity at 10 uM incubated for 14 to 16 hrs by fluorimetry based fluorescence microscopic analysis. The conditions noted are these: time 14-16 hrs. In a few lines:
(§1)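 S. cerevisiae FY250 carrying receptor LBD–EYFP fusions (human ERα, ERβ, AR; rat GR); raffinose drop-out medium, grown to OD600 ~0.6, fusion induced with 2% galactose. Compounds 10 μM (ER, AR) or 100 μM (GR), 14–16 h, 25 °C, dark; DMSO solvent control. Fluorescence at ex/em 485/538 nm, triplicate; fold change vs DMSO (normalized to 1).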

In series [2] the target is T2, Aldo-keto reductase family 1 member C4 (Homo sapiens) (UniProt P17516).
T2 sequence (whole entry): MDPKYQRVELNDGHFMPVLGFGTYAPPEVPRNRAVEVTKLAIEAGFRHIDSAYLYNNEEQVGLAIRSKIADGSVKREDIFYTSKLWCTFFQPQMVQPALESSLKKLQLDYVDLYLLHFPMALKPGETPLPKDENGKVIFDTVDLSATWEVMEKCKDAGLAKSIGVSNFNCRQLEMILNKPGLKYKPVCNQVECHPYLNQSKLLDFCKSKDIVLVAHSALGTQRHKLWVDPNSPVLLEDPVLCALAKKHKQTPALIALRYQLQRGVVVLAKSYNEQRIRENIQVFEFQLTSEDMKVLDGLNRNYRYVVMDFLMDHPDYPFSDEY
In words: Inhibition of N-terminal his-tagged recombinant human AKR1C4 assessed as NADPH consumption using 9,10-phenanthrenequinone as substrate at 33 uM by fluorescence spectroscopic analysis relative to control. In a few lines:
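N-His-tagged human AKR1C4 from E. coli BL21(DE3), purified by Ni-affinity and size exclusion. Enzyme at 160 μg/mL with 17 μM 9,10-phenanthrenequinone and 250 μM NADPH in 100 mM potassium phosphate pH 6.0, 37 °C, duplicate. Compound at 33 μM final. NADPH fluorescence (ex 340/em 460 nm) read every 30 s for 10 min; inhibition from linear slope vs uninhibited enzyme (100%).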

In series [3] the target is Estrogen receptor beta (Homo sapiens) (UniProt Q92731). In words: Binding affinity to human recombinant ERbeta ligand binding domain extracted from saccharomyces cerevisiae coexpressing yellow fluorescent protein assessed as relative binding affinity at 10 uM incubated for 14 to 16 hrs by fluorimetry based fluorescence microscopic analysis. The conditions noted are these: time 14-16 hrs. In a few lines:
as §1

The target of series [4] is T3, Estrogen receptor (Homo sapiens) (UniProt P03372).
T3 sequence (whole entry): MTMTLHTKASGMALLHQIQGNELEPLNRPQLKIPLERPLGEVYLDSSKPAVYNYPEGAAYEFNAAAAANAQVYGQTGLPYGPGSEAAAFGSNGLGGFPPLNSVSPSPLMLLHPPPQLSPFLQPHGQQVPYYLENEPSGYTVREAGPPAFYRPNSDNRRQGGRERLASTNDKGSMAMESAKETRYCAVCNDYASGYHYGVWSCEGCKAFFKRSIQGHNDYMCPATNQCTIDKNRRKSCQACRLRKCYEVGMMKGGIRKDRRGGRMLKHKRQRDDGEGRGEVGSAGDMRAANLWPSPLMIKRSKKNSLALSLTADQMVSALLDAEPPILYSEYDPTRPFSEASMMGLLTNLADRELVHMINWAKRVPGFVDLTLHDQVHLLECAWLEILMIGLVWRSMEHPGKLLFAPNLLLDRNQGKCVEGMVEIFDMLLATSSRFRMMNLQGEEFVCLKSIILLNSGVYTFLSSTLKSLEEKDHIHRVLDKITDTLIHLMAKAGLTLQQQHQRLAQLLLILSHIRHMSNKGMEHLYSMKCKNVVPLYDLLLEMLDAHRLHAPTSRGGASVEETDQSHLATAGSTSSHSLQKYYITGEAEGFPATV
The series can be described thus: Binding affinity to human recombinant ERalpha ligand binding domain extracted from saccharomyces cerevisiae coexpressing yellow fluorescent protein assessed as relative binding affinity at 10 uM incubated for 14 to 16 hrs by fluorimetry based fluorescence microscopic analysis. The conditions noted are these: time 14-16 hrs. An outline of the steps:
as §1

For series [5], the system named is MCF7. In words: Cytotoxicity against human MCF7 cells assessed as reduction in cell viability incubated for 72 hrs by resazurin assay. The conditions noted are these: MCF7, 72 h.
Series [6] can be described thus: Toxicity in human hTERT-BJ cells assessed as reduction in cell viability at 0.01 to 100 uM incubated for 72 hrs by resazurin assay. Type of series: cell-based. The conditions noted are these: dose 0.01-100 µM. An outline of the steps: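 hTERT-immortalized BJ-5ta foreskin fibroblasts grown in high-glucose DMEM with 20% Medium 199 and 10% FBS. Exposed to 0.01–100 μM for 72 h, then 0.01 mg/mL resazurin for 2 h, fluorescence at 584 nm; n = 3; one-way ANOVA with Dunnett's test vs control.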

The subject of series [7] is Huh-7. The series can be described thus: Cytotoxicity against human Huh-7 cells assessed as reduction in cell viability incubated for 72 hrs by resazurin assay. The conditions noted are these: Huh-7, 72 h.
Series [8] deals with MDA-MB-231. In words: Cytotoxicity against human MDA-MB-231 cells assessed as reduction in cell viability incubated for 72 hrs by resazurin assay. The conditions noted are these: MDA-MB-231, 72 h.
Series [9] concerns HCT-116. The series can be described thus: Cytotoxicity against human HCT-116 cells assessed as reduction in cell viability incubated for 72 hrs by resazurin assay. The conditions noted are these: HCT-116, 72 h.

Chain of Estrogen receptor beta (Homo sapiens) (Q92731 whole entry, the tested form may be a part): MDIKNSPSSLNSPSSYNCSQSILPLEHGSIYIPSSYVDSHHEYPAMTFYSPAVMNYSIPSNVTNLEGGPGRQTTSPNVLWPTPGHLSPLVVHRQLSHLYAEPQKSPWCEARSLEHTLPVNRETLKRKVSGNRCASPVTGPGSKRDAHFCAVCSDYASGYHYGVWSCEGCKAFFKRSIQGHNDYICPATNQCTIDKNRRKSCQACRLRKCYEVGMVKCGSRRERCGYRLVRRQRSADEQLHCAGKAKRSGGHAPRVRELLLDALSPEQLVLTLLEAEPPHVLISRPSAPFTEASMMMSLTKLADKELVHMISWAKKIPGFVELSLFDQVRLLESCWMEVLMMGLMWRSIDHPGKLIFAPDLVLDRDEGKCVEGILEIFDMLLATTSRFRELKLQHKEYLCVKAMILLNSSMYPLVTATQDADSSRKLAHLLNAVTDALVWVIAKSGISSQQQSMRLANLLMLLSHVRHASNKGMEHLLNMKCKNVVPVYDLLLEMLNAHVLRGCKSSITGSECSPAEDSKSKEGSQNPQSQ

`Cn1nc2c(n1)[C@@]1(C)CC[C@H]3[C@@H](CC=C4C[C@@H](O)CC[C@@]43C)[C@@H]1C2`: the result in series [1] and in series [4] was inactive. The inhibition in series [2] was found to be 0%. The result in [3] was Active.
In the case of `CC(=O)O[C@H]1CC[C@@]2(C)C(=CC[C@@H]3[C@@H]2CC[C@]2(C)c4nn(C(C)=O)nc4C[C@@H]32)C1`, the outcome in series [1] and in series [4] was inactive. In [2], the inhibition was 8.32%. In addition, in series [3], the result was Active.
On to `Cn1nc2c(n1)[C@@]1(C)CC[C@@H]3c4ccc(OCc5ccccc5)cc4CC[C@H]3[C@@H]1C2`, for which the result in series [1] and in series [4] was inactive. Moreover, the inhibition in series [2] amounted to 0%.
For the molecule `CC(C)Cc1ccc(C(C)C(=O)O)cc1` (configuration not stated), the inhibition in series [2] is 43.9%.
For the molecule `CCn1nc2c(n1)[C@@]1(C)CC[C@H]3[C@@H](CC=C4C[C@@H](O)CC[C@@]43C)[C@@H]1C2`, the outcome in series [1] and in series [4] was inactive. Further, the inhibition in [2] came out at 2.81%.
For `CCOC(=O)Cn1nc2c(n1)[C@@]1(C)CC[C@H]3[C@@H](CC=C4C[C@@H](O)CC[C@@]43C)[C@@H]1C2`, the outcome in series [1] and in series [4] was inactive. Also, the inhibition in series [2] is 0%.
For the molecule `CCn1nc2c(n1)[C@@]1(C)CC[C@@H]3c4ccc(OCc5ccccc5)cc4CC[C@H]3[C@@H]1C2`, the result in [1] and in [4] was inactive. The inhibition in series [2] turned out to be 0%.
In the case of `CCCCn1nc2c(n1)[C@@]1(C)CC[C@H]3[C@@H](CC=C4C[C@@H](O)CC[C@@]43C)[C@@H]1C2`, the result in [1] and in series [4] was inactive. Besides, in series [2], the inhibition worked out at 0%.
As for `C[C@]12CC[C@H](O)CC1=CC[C@@H]1[C@@H]2CC[C@]2(C)c3nn(CCN)nc3C[C@@H]12`, the result in series [1] and in [4] was inactive. Also, the IC50 in series [5], in [7], in series [8] and in series [9] was 22.3 µM each time. For the same molecule, the inhibition in series [2] was determined as 2.29%. Besides, the Activity result in series [6] was “Toxic”.
With `CCCCCCCCn1nc2c(n1)[C@@]1(C)CC[C@@H]3c4ccc(OCc5ccccc5)cc4CC[C@H]3[C@@H]1C2`, the outcome in series [1] and in series [4] was inactive. Further, the inhibition in series [2] amounted to 0%.
Consider `C[C@]12CC[C@@H]3c4ccc(OCc5ccccc5)cc4CC[C@H]3[C@@H]1Cc1nn(Cc3ccccc3)nc12`, for which the result in series [1] and in series [4] was inactive. The inhibition in series [2] turned out to be 0%. For the same molecule, the result in [3] was Active.
`C[C@]12CC[C@H](O)CC1=CC[C@@H]1[C@@H]2CC[C@]2(C)c3nn(Cc4ccccc4)nc3C[C@@H]12`: the outcome in [1] and in series [4] was inactive. For the same molecule, in series [2], the inhibition worked out at 0%.
